Experimental data reported in ChEMBL document CHEMBL2311478, “Macrolactonolides: a novel class of anti-inflammatory compounds” (Bioorg Med Chem, 2013).
≈ marks a conversion by molar mass, not a printed value. Calls of active or inactive are those of the source. No cut-off for these calls is given here.

How the values were obtained:
Enterococcus faecalis = assay: Antibacterial activity against Enterococcus faecalis ATCC 29213 by broth microdilution method; format: functional
How it was run: (§1)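 CLSI broth microdilution with double dilutions in 96-well plates. For streptococci, 5% horse serum replaced lysed blood in the medium. Inocula were grown on Columbia agar with 5% sheep blood for streptococci, Mueller–Hinton chocolate agar for H. influenzae, and Mueller–Hinton agar for staphylococci. Read-out is MIC in mg/L.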

[1] = Drug uptake in mouse J774A1 cells assessed as compound retention at 10 uM after 3 hrs by LC-MS/MS method; format: ADME, cell-based; details: j774.a1, 3 h
How it was run: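 J774A.1 cells were loaded with 10 µM compound for 3 h in DMEM/25 mM Hepes, then incubated 3 h in fresh medium. Cells were washed, lysed in 0.5% Triton X-100 and analysed by LC–MS/MS. Retention is the percentage of the initially accumulated amount remaining. Triplicates, mean ± SD from one representative experiment.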

PBMC [2] = assay: Antiinflammatory activity in human PBMC assessed as inhibition of LPS-induced IL-8 production after 6 hrs; format: functional, cell-based
How it was run: (§2)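 Thawed cryopreserved human PBMCs were preincubated 1 h at 37 °C, 5% CO2, then exposed to test compound for 1 h before LPS, anti-CD3 or PHA stimulation. Supernatants were collected at 6, 24 or 48 h according to each cytokine's peak, and cytokines quantified by Luminex multiplex bead assay. 10-point titration starting at 20 µM, in duplicate, with constant DMSO. Parallel Alamar Blue cytotoxicity check under 48 h PHA.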

Haemophilus influenzae = assay: Antibacterial activity against Haemophilus influenzae ATTC 49247 by broth microdilution method; format: functional; how it was run: as §1
PBMC [3] = assay: Antiinflammatory activity in human PBMC assessed as inhibition of PHA-induced IL-5 production after 48 hrs; format: functional, cell-based; how it was run: as §2
PBMC [4] = assay: Antiinflammatory activity in human PBMC assessed as inhibition of PHA-induced IL-13 production after 24 hrs; format: functional, cell-based; how it was run: as §2
[5] = Tmax in Balb/c mouse blood at 2 mg/kg, administered intranasally; format: ADME, organism-based; set-up: dose 2 mg/kg; details: whole blood, inhaled or intranasal
How it was run: (§3)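 Male Balb/c mice (21–25 g) dosed intranasally with freshly prepared formulation in 1% DMSO plus 0.125% CMC. Terminal bleeding and lung collection from 5 min to 72 h. K2EDTA blood taken as blood aliquots or spun for plasma. Lung homogenised 1:5 in water. Samples were protein-precipitated with acetonitrile/methanol (2:1) plus roxithromycin internal standard and quantified by LC–MS/MS. LLOQ 0.5 ng/mL (blood/plasma) and 2.5 ng/mL (lung).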

PBMC [6] = assay: Antiinflammatory activity in human PBMC assessed as inhibition of PHA-induced IL-10 production after 48 hrs; format: functional, cell-based; how it was run: as §2
PBMC [7] = assay: Antiinflammatory activity in human PBMC assessed as inhibition of LPS-induced TNFalpha production after 6 hrs; format: functional, cell-based; how it was run: as §2
Streptococcus pyogenes [8] = assay: Antibacterial activity against inducible-resistant to macrolide, licosamide and streptogramin Streptococcus pyogenes Finland 11 by broth microdilution method; format: functional
How it was run: (§4)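 MICs by CLSI broth microdilution with double dilutions, except that Streptococcus medium used 5% horse serum in place of lysed blood. Bacteria were pre-grown on Columbia agar with 5% sheep blood (streptococci) or Mueller–Hinton agar (staphylococci).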

Streptococcus pyogenes [9] = assay: Antibacterial activity against constitutive-resistant to macrolide, licosamide and streptogramin Streptococcus pyogenes 166 GR-Micro by broth microdilution method; format: functional; how it was run: as §4
Glucocorticoid receptor [10] = molecular target: T1, Glucocorticoid receptor (Homo sapiens, UniProt P04150); assay: Binding affinity to glucocorticoid receptor (unknown origin) by fluorescence polarization competitive binding assay
T1 sequence (P04150 whole entry): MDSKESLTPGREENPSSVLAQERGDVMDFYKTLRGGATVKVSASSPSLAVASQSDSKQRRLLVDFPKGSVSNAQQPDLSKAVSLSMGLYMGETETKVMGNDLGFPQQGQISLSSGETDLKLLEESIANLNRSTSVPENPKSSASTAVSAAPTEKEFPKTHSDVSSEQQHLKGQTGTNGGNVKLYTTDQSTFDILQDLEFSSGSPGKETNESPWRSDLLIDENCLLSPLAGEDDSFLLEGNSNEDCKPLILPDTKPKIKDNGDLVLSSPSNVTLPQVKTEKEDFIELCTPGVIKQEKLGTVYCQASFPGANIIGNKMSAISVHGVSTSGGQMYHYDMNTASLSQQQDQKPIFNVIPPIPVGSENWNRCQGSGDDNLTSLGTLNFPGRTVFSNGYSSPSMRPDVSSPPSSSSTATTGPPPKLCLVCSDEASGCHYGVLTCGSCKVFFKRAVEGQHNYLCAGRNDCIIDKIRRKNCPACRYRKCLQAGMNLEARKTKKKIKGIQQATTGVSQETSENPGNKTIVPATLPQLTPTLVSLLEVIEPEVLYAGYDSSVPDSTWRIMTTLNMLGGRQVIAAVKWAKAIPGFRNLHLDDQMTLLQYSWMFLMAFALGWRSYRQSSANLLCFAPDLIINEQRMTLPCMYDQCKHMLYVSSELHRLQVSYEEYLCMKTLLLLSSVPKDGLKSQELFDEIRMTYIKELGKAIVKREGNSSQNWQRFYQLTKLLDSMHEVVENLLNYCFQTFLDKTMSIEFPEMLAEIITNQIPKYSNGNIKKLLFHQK

[11] = Half life in Balb/c mouse lung at 2 mg/kg, administered intranasally; format: ADME, organism-based; set-up: dose 2 mg/kg; details: inhaled or intranasal; how it was run: as §3
[12] = Cmax in Balb/c mouse lung at 2 mg/kg, administered intranasally; format: ADME, organism-based; set-up: dose 2 mg/kg, route nasal; details: inhaled or intranasal; how it was run: as §3
Rattus norvegicus = assay: Antiinflammatory activity against ovalbumin-induced airway allergic Brown-Norway rat model assessed as decrease of macrophages in bronchoalveolar lavage fluid at 32 mg/kg administered intranasally as dry powder measured on day 29 after ovalbumin challenge; format: functional, organism-based; set-up: dose 32 mg/kg; details: Lung
How it was run: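 Brown-Norway rats sensitised by OVA injection on day 1, boosted on days 14 and 20. Treatment with 32 mg/kg or air control on day 27, followed 1 h later by 60 min OVA inhalation challenge. BAL cells differentiated about 48 h post-challenge (day 29). Comparison was against a sensitised, challenged, untreated group. Mean + SD, n = 10, Dunnett test.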

[13] = Cmax in Balb/c mouse plasma at 2 mg/kg, administered intranasally; format: ADME, organism-based; set-up: route nasal, dose 2 mg/kg; details: inhaled or intranasal; how it was run: as §3
[14] = Ratio of drug AUC lung to blood in Balb/c mouse at 2 mg/kg, administered intranasally; details: lung and blood, inhaled or intranasal
Moraxella catarrhalis = assay: Antibacterial activity against Moraxella catarrhalis ATCC 23246 by broth microdilution method; format: functional; how it was run: as §1
PBMC [15] = assay: Antiinflammatory activity in human PBMC assessed as inhibition of PHA-induced IL-8 production after 6 hrs; format: functional, cell-based; how it was run: as §2
Glucocorticoid receptor [16] = molecular target: T1, Glucocorticoid receptor; assay: Displacement of [3H]-dexamethasone human glucocorticoid receptor alpha expressed in 293 MSR cells after 60 mins by scintillation counting; format: cell-based
Streptococcus pneumoniae [17] = assay: Antibacterial activity against constitutive-resistant to macrolide, licosamide and streptogramin Streptococcus pneumoniae 58 Spain by broth microdilution method; format: functional; how it was run: as §4
[18] = Cmax in Balb/c mouse blood at 2 mg/kg, administered intranasally; format: ADME, organism-based; set-up: dose 2 mg/kg, route nasal; details: whole blood, inhaled or intranasal; how it was run: as §3
PBMC [19] = assay: Antiinflammatory activity in human PBMC assessed as inhibition of anti-CD3-induced IL-12p70 production after 48 hrs; format: functional, cell-based; how it was run: as §2
Streptococcus pneumoniae [20] = assay: Antibacterial activity against inducible-resistant to macrolide, licosamide and streptogramin Streptococcus pneumoniae 134 GR-M by broth microdilution method; format: functional; how it was run: as §4
[21] = AUC (0 to infinity) in Balb/c mouse plasma at 2 mg/kg, administered intranasally; format: ADME, organism-based; set-up: time infinity, route nasal, dose 2 mg/kg; details: inhaled or intranasal; how it was run: as §3

CC[C@H]1OC(=O)[C@H](C)[C@@H](O[C@H]2C[C@@](C)(OC)[C@@H](O)[C@H](C)O2)[C@H](C)[C@@H](O[C@@H]2O[C@H](C)C[C@H](N(C)C)[C@H]2O)[C@](C)(O)C[C@@H](C)CN(CCCNC(=O)[C@H]2[C@H](C)C[C@H]3[C@@H]4CCC5=CC(=O)C=C[C@]5(C)[C@@]4(F)[C@@H](O)C[C@@]32C)[C@H](C)[C@@H](O)[C@]1(C)O
MIC (Enterococcus faecalis): 64 µg/mL (≈ 56.3 µM)
Drug uptake [1]: Active
EC50 (PBMC [2]): 9000 nM
MIC (Haemophilus influenzae): 64 µg/mL (≈ 56.3 µM)
EC50 (PBMC [3]): 606 nM
EC50 (PBMC [4]): 420 nM
Tmax [5]: 0.25 h
EC50 (PBMC [6]): 5120 nM
EC50 (PBMC [7]): 3000 nM
MIC (Streptococcus pyogenes [8]): 32 µg/mL (≈ 28.2 µM)
MIC (Streptococcus pyogenes [9]): > 64 µg/mL
EC50 (Glucocorticoid receptor [10]): 4160 nM
half-life [11]: 20 h
Cmax [12]: 2410 ng/mL
Activity (Rattus norvegicus): Active
Cmax [13]: 223 ng/mL
lung-to-blood AUC ratio [14]: 53
MIC (Moraxella catarrhalis): 8 µg/mL (≈ 7.04 µM)
EC50 (PBMC [15]): 3050 nM
EC50 (Glucocorticoid receptor [16]): 430 nM
MIC (Streptococcus pneumoniae [17]): 64 µg/mL (≈ 56.3 µM)
Cmax [18]: 169 ng/mL
EC50 (PBMC [19]): 17 nM
MIC (Streptococcus pneumoniae [20]): > 64 µg/mL
AUC(0-inf) [21]: 181 ng·h/mL
